# Results: ChEMBL document CHEMBL3286344, “Bromopyrrole alkaloids isolated from the Patagonian bryozoan Aspidostoma giganteum” (J Nat Prod, 2014)
# Test: Cytotoxicity against human 786-O cells assessed as growth inhibition by MTS assay
# Type: functional, cell-based
# Conditions: 786-0; call rule not given here
# Method in brief: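 Cells seeded at 2 × 10³/well in complete medium; after 24 h, serial doses 0.05−100 μM or DMSO vehicle in medium with 2% FBS for 3 days, medium with fresh compound replaced every 2 days. Viability by MTS reduction to formazan, read as 492/620 nm absorbance ratio; IC50 derived. Cells checked mycoplasma-free by Hoechst method.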
row,Compound,IC50
1,O=c1c2c(Br)c(Br)cn2c(-c2cc(Br)c(O)c(Br)c2)cn1-n1cc(-c2cc(Br)c(O)c(Br)c2)n2c(Br)c(Br)cc2c1=O,Not Active
2,O=C1N[C@H](O)[C@H](c2c(Br)[nH]c3ccc(Br)cc23)n2c(Br)c(Br)c(Br)c21,Not Active
3,O=C(NC[C@@H](O)c1cc(Br)c(O)c(Br)c1)c1[nH]c(Br)c(Br)c1Br,Not Active
4,O=C(NC[C@@H](O)c1cc(Br)c(O)c(Br)c1)c1[nH]cc(Br)c1Br,Not Active
5,CCO[C@H](CNC(=O)c1[nH]c(Br)c(Br)c1Br)c1cc(Br)c(O)c(Br)c1,Not Active
6,O=C(NC[C@@H](O)c1cc(Br)c(O)c(Br)c1)c1cc(Br)c(Br)[nH]1,Not Active

# Same assay, conditions: Homo sapiens, 786-0; read-out: IC50
row,Compound,IC50 [µM]
1,O=c1[nH]cc(-c2c(Br)[nH]c3ccc(Br)cc23)n2c(Br)c(Br)c(Br)c12,27
2,COc1cccc2c1C(=O)c1c(O)c3c(c(O)c1C2=O)C[C@@](O)(C(=O)CO)C[C@@H]3O[C@H]1C[C@H](N)[C@H](O)[C@H](C)O1 [DOXORUBICIN],0.13
3,O=C(NCCc1c(Br)[nH]c2cc(Br)cc(O)c12)c1cc(Br)c(Br)[nH]1,15.1
4,CO[C@H]1NC(=O)c2c(Br)c(Br)c(Br)n2[C@H]1c1c(Br)[nH]c2ccc(Br)cc12,7.8
5,COc1ccc(C(=O)C(NC(=O)c2cc(Br)c(Br)[nH]2)OC)cc1Br (stereo unspecified),100
